The nature of series [1]: Cytotoxicity against non-infected African green monkey Vero cells after 7 days by MTS/PMS method. In kind it is cell-based. The conditions noted are these: chlorocebus sabaeus.
Series [2] relates to Chikungunya virus. In words: Antiviral activity against Chikungunya virus Indian Ocean strain 899 infected in African green monkey Vero cells assessed as inhibition of virus-induced cytopathic effect after 7 days by MTS/PMS method. In kind it is functional, cell-based. The conditions noted are these: Indian Ocean strain 899, Vero, 168 h. In general terms: Cytopathic effects are the visible damage that an infection or toxin causes in cultured cells.

The test system of series [3] is Chikungunya virus. In words: Antiviral activity against Chikungunya virus LR2006-OPY1 infected in African green monkey Vero E6 cells assessed as reduction in virus yield after 2 days by real time RT-PCR analysis. In kind it is functional, cell-based. The conditions noted are these: 48 h. (In general: In qPCR the cycle at which signal appears reflects the starting amount.)

Series [4] has as its system Chikungunya virus. In words: Antiviral activity against Chikungunya virus Congo 95 infected in African green monkey Vero E6 cells assessed as reduction in virus yield after 2 days by real time RT-PCR analysis. Conditions: Congo 95, Vero, 48 h. In kind it is functional, cell-based.
Series [5] has as its system Chikungunya virus. In words: Antiviral activity against Chikungunya virus St. Martin infected in African green monkey Vero E6 cells assessed as reduction in virus yield after 2 days by real time RT-PCR analysis. In kind it is functional, cell-based. The conditions noted are these: 48 h.
A further series relates to Semliki Forest virus. In words: Antiviral activity against Semliki forest virus Vietnam infected in African green monkey Vero E6 cells assessed as reduction in virus yield after 2 days by real time RT-PCR analysis. In kind it is functional, organism-based. Conditions: 48 h.
For a further series, the system named is Sindbis virus. In words: Antiviral activity against Sindbis virus HRsp infected in African green monkey Vero E6 cells assessed as reduction in virus yield after 2 days by real time RT-PCR analysis. In kind it is functional, organism-based. Conditions: 48 h.
Series [6] is described as follows: Cytotoxicity against non-infected African green monkey Vero E6 cells up to 300 uM after 2 days. In kind it is cell-based. The conditions noted are these: chlorocebus sabaeus, 48 h. A digest of the protocol: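 Uninfected Vero E6 cells were tested up to 300 μM under the same settings as the 2-day virus-yield assay: 5 × 10⁴ cells/well, 2.5% FCS medium, and 2-fold dilutions in triplicate.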

The subject of series [7] is Chikungunya virus. In words: Antiviral activity against Chikungunya virus Venturini infected in African green monkey Vero E6 cells assessed as reduction in virus yield after 2 days by real time RT-PCR analysis. In kind it is functional, cell-based. Conditions: 48 h.
A short description of series [8]: Selectivity index, ratio of CC50 for African green monkey Vero cells to EC50 for Chikungunya virus Indian Ocean strain 899 infected in African green monkey Vero cells. In kind it is toxicity, cell-based. The conditions noted are these: read-out: Ratio CC50/EC50.

Some results are limits rather than exact numbers.

Consider `CC(=O)c1cccc(-n2nnc3c(=O)n(C)c(C)nc32)c1`, for which the CC50 at 168 h in series [1] is over 706 µM. In the series on Chikungunya virus [2], the EC50 is over 441 µM and the EC90 is over 441 µM.

For the compound `CC(=O)c1cccc(-n2nnc3c(=O)[nH]c(C)nc32)c1`, the EC50 in the series on Chikungunya virus [3] is 25 µM; with Chikungunya virus [4] it was 6.4 µM; with Chikungunya virus [5] it was 24 µM; with Semliki Forest virus it was over 464 µM; in the series with Sindbis virus, over 464 µM; in the series with Chikungunya virus [2], 19 µM. Besides, the EC50 in the series on Chikungunya virus [7] was found to be 26 µM. Besides, the Activity entry in [6] is “Non-toxic”. The same compound displayed a CC50 at 168 h in [1] of over 743 µM. For the same compound, in the series with Chikungunya virus [2], the EC90 was 38 µM.

In turn, `CC(=O)c1cccc(-n2nnc3c(N)nc(C)nc32)c1` yielded a CC50 at 168 h in series [1] of over 746 µM. Further, in the series on Chikungunya virus [2], the EC50 came out at 225 µM and the EC90 was 309 µM.

`CNc1nc(C)nc2c1nnn2-c1cccc(C(C)=O)c1` showed a CC50 at 168 h in series [1] of 514 µM. In addition, in the series with Chikungunya virus [2], the EC50 is over 443 µM and the EC90 is over 443 µM.

The compound `COc1nc(C)nc2c1nnn2-c1cccc(C(C)=O)c1` had a CC50 at 168 h in series [1] of 495 µM. Also, in the series with Chikungunya virus [2], the EC50 was over 441 µM and the EC90 was over 441 µM.

In series [1], `CC(=O)c1cccc(-n2cnc3c(=O)[nH]c(C)nc32)c1` had a CC50 at 168 h of 491 µM. In the series with Chikungunya virus [2], the EC50 is 127 µM and the EC90 stood at 161 µM.

On to `CC(=O)c1cccc(-n2c(C)nc3c(=O)[nH]c(C)nc32)c1`, for which, in [1], the CC50 at 168 h was over 703 µM. Besides, in the series with Chikungunya virus [2], the EC50 was over 440 µM and the EC90 is over 440 µM.

In [1], `COc1ccccc1-n1nnc2c(=O)[nH]c(C)nc21` gave a CC50 at 168 h of over 777 µM. Moreover, in the series on Chikungunya virus [2], the EC50 stood at 348 µM and the EC90 was 460 µM.

In series [1], `COc1cccc(-n2nnc3c(=O)[nH]c(C)nc32)c1` displayed a CC50 at 168 h of over 777 µM. Moreover, in the series on Chikungunya virus [2], the EC50 is 28 µM and the EC90 turned out to be 179 µM.

Take `Cc1nc2c(nnn2-c2cccc(Cl)c2)c(=O)[nH]1`: the CC50 at 168 h in series [1] is over 764 µM. For the same compound, in the series with Chikungunya virus [2], the EC50 stood at 32 µM and the EC90 came to 235 µM.

`Cc1nc2c(nnn2-c2cccc(C(=O)c3ccccc3)c2)c(=O)[nH]1` had a CC50 at 168 h in series [1] of over 604 µM. Moreover, in the series on Chikungunya virus [2], the EC50 came to 23 µM and the EC90 came out at 47 µM.

Consider `Cc1nc2c(nnn2-c2cccc(OC(C)C)c2)c(=O)[nH]1`, for which the CC50 at 168 h in series [1] is over 704 µM. In the series with Chikungunya virus [2], the EC50 was determined as 12 µM and the EC90 was determined as 156 µM.

In [1], `CC(=O)Nc1cccc(-n2nnc3c(=O)[nH]c(C)nc32)c1` came in with a CC50 at 168 h of 206 µM. Besides, in the series with Chikungunya virus [2], the EC50 worked out at 318 µM and the EC90 came to 425 µM.

On to `Cc1nc2c(nnn2-c2cccc(N(C)C)c2)c(=O)[nH]1`, for which the CC50 at 168 h in series [1] worked out at 538 µM. In the series on Chikungunya virus [2], the EC50 is over 370 µM and the EC90 is over 370 µM.

`Cc1nc2c(nnn2-c2cccc(C#N)c2)c(=O)[nH]1` had a CC50 at 168 h in series [1] of over 793 µM. In addition, in the series with Chikungunya virus [2], the EC50 turned out to be 131 µM and the EC90 turned out to be 187 µM.

As to `CC(=O)c1cccc(-n2nnc3c(=O)[nH]cnc32)c1`, the CC50 at 168 h in series [1] was over 784 µM. Moreover, in the series on Chikungunya virus [2], the EC50 is over 490 µM and the EC90 is over 490 µM.

In turn, `CC(=O)c1ccc(-n2nnc3c(=O)[nH]c(C)nc32)cc1` had a CC50 at 168 h in series [1] of over 743 µM. In the series on Chikungunya virus [2], the EC50 amounted to 326 µM and the EC90 is over 743 µM.

As to `CCCOc1ccc(-n2nnc3c(=O)[nH]c(C)nc32)cc1`, in series [1], the CC50 at 168 h came out at 594 µM. Moreover, in the series on Chikungunya virus [2], the EC50 came out at 169 µM and the EC90 was over 701 µM.

Compound `Cc1nc2c(nnn2-c2ccc3c(c2)OCO3)c(=O)[nH]1` displayed a CC50 at 168 h in [1] of over 737 µM. In addition, in the series on Chikungunya virus [2], the EC50 is over 461 µM and the EC90 was over 461 µM.

For the compound `CCOC(=O)c1cccc(-n2nnc3c(=O)[nH]c(C)nc32)c1`, the half-maximal cytotoxic concentration (CC50) at 168 h in series [1] was 322 µM. In the series with Chikungunya virus [2], the EC50 is 202 µM and the EC90 stood at 331 µM.

In the case of `Cc1nc2c(nnn2-c2cccc(C(=O)O)c2)c(=O)[nH]1`, the CC50 at 168 h in series [1] was over 638 µM. Further, in the series with Chikungunya virus [2], the EC50 was over 399 µM and the EC90 is over 399 µM.

On to `CC(C)Oc1cccc(-n2nnc3c(=O)[nH]c(C(F)(F)F)nc32)c1`, for which, in series [1], the CC50 at 168 h stood at 104 µM. Also, in the series with Chikungunya virus [2], the EC50 stood at 68 µM and the EC90 is over 147 µM.

Regarding `CCc1nc2c(nnn2-c2cccc(OC(C)C)c2)c(=O)[nH]1`, the EC50 with Chikungunya virus [3] came out at 2.6 µM; in the series with Chikungunya virus [4], 0.75 µM; in the series on Chikungunya virus [5], 2.9 µM; in the series on Semliki Forest virus, 219 µM; in the series with Sindbis virus, 69 µM; with Chikungunya virus [2] it was 3 µM. Further, the 50% effective concentration (EC50) in the series on Chikungunya virus [7] came to 1.4 µM. Also, in [8], the selectivity ratio was over 222. For the same compound, the Activity entry in series [6] is reported as “Non-toxic”. For the same compound, the half-maximal cytotoxic concentration (CC50) at 168 h in series [1] was over 668 µM. In addition, the EC90 in the series on Chikungunya virus [2] was 18 µM.

`CC(C)Oc1cccc(-n2nnc3c(=O)[nH]c(CC#N)nc32)c1` displayed a CC50 at 168 h in series [1] of 215 µM. Moreover, in the series on Chikungunya virus [2], the EC50 was found to be 115 µM and the EC90 was determined as 137 µM.

Turning to `CCCc1nc2c(nnn2-c2cccc(OC(C)C)c2)c(=O)[nH]1`, the CC50 at 168 h in series [1] was over 638 µM. Moreover, in the series with Chikungunya virus [2], the EC50 was over 399 µM and the EC90 is over 399 µM.

In the case of `CC(C)Oc1cccc(-n2nnc3c(=O)[nH]c(C(C)C)nc32)c1`, the CC50 at 168 h in series [1] is over 638 µM. Also, in the series on Chikungunya virus [2], the EC50 was determined as 280 µM and the EC90 is over 638 µM.

Consider `CC(C)Oc1cccc(-n2nnc3c(=O)[nH]c(-c4ccccc4)nc32)c1`, for which the CC50 at 168 h in [1] turned out to be 277 µM. In the series with Chikungunya virus [2], the 50% effective concentration (EC50) is 204 µM and the EC90 is over 360 µM.

The compound `CC(C)Oc1cccc(-n2nnc3c(=O)[nH]c(-c4ccncc4)nc32)c1` showed a CC50 at 168 h in [1] of 82 µM. In addition, in the series on Chikungunya virus [2], the EC50 is 75 µM and the EC90 was over 144 µM.

The compound `CC(C)Oc1cccc(-n2nnc3c(=O)[nH]c(=O)[nH]c32)c1` displayed a CC50 at 168 h in [1] of over 696 µM. In the series on Chikungunya virus [2], the EC50 was over 435 µM and the EC90 was over 435 µM.

In series [1], `Cc1nc2c(nnn2Cc2cccc(OC(C)C)c2)c(=O)[nH]1` gave a CC50 at 168 h of over 872 µM. In the series with Chikungunya virus [2], the EC50 came to 167 µM and the EC90 turned out to be 232 µM.

For `CC(=O)c1cccc(-n2nnc3c(Cl)nc(C)nc32)c1`, in series [1], the CC50 at 168 h was over 174 µM. Further, in the series with Chikungunya virus [2], the EC50 is over 174 µM and the EC90 was over 174 µM.

Turning to `CCN(CC)CCCC(C)Nc1ccnc2cc(Cl)ccc12` (centres undefined) [CHLOROQUINE], the EC90 in the series with Chikungunya virus [2] amounted to 21 µM.

For orientation: CC50 means the concentration at which the toxic effect on the cells reaches its halfway point. As usually defined, the EC50 is the concentration at which the effect is half-maximal. Usually EC90 stands for the point of the concentration-response curve where the effect stands at 90%.
